Reference: publication PMC11364517 (Neuron, 2024)

Columns and labels:
GRABNE2m [1] = assay: Ligand selectivity of GRABNE2m expressed in HEK293T cells; type: cell-based; details: for fluorescence response of GRABNE2m to the ligand: HEK293T cells, trace amines and NE metabolites in full doses (Fig. S2C, S2D)
GRABNE2h [2] = assay: Ligand selectivity of GRABNE2h expressed in HEK293T cells; type: cell-based; details: for fluorescence response of GRABNE2h to the ligand: HEK293T cells, trace amines and NE metabolites in full doses (Fig. S2C, S2D)
GRABNE2m [3] = details: read-out: apparent affinity values (EC50); n = 3
GRABNE2h [4] = details: read-out: apparent affinity values (EC50); n = 3
[5] = system: optogenetically evoked NE release in the LC; assay: Fiber photometry in the LC of freely moving TH-Cre mice during optogenetic; type: in vivo; details: i.p. injection; GRABNE2m and GRABNE2h
Outline: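 Mice received hSyn-GRABNE2m or NE2h AAV plus Cre-dependent C1V1-YFP AAV (1 × 10¹³ genomic copies per ml) in the LC at 100 nl/min, 500 nl, under Avertin (500 mg/kg i.p.) or 1.5% isoflurane. LC fibres (105/125 μm) were implanted four weeks later. Photometry used a 473-nm laser, 25 μW at the fibre tip. Test compound was given i.p.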

SMILES | fluorescence response of GRABNE2m to the ligand (GRABNE2m [1]) | fluorescence response of GRABNE2h to the ligand (GRABNE2h [2]) | other results
COc1cc(C(O)CO)ccc1O (stereo not shown) [3-methoxy-4-hydroxyphenylglycol] | not respond | not respond | –
NCCc1ccc(O)c(O)c1 [DA, dopamine] | – | – | EC50 (GRABNE2m [3]): 20 µM; EC50 (GRABNE2h [4]): 9 µM
Fc1ccc(C(OCCN2CCN(CCCc3ccccc3)CC2)c2ccc(F)cc2)cc1 [GBR-12909] | – | – | effect on decay kinetics of the optogenetically evoked response [5]: no effect
NC[C@H](O)c1ccc(O)c(O)c1 [NE, norepinephrine] | – | – | EC50 (GRABNE2m [3]): 0.38 µM; EC50 (GRABNE2h [4]): 0.19 µM
CC(=O)OCC[N+](C)(C)C [acetylcholine] | do not respond | do not respond | –
Nc1ncnc2c1ncn2[C@@H]1O[C@H](CO)[C@@H](O)[C@H]1O [adenosine] | do not respond | do not respond | –
CCc1cc(Cl)c(OC)c(C(=O)NC[C@@H]2CCCN2CC)c1O [eticlopride] | – | – | effect on decay kinetics of the optogenetically evoked response [5]: no effect
N[C@@H](CCC(=O)O)C(=O)O [glutamate, L-Glutamic acid] | do not respond | do not respond | –
NCCc1c[nH]cn1 [histamine] | do not respond | do not respond | –
CC(C)NCC(O)c1ccc(O)c(O)c1 (stereo not shown) [isoprenaline] | do not respond | do not respond | –
COc1cc(C(O)CN)ccc1O (stereo not shown) [normetanephrine] | not respond | not respond | –
NCC(O)c1ccc(O)cc1 (stereo not shown) [octopamine] | not respond | not respond | –
NCCc1ccccc1 [phenethylamine] | not respond | not respond | –
NCCc1c[nH]c2ccc(O)cc12 [serotonin] | do not respond | do not respond | –
NCCc1ccc(O)cc1 [tyramine] | not respond | not respond | –
COc1cc(C(O)C(=O)O)ccc1O (stereo not shown) [vanillylmandelic acid] | not respond | not respond | –
COC(=O)[C@@H]1[C@H]2C[C@H]3c4[nH]c5ccccc5c4CCN3C[C@@H]2CC[C@@H]1O [yohimbine] | – | – | block of the NE-induced response of GRABNE2m (GRABNE2m [1]; HEK293T cells (Fig. S2D)): blocked; block of the NE-induced response of GRABNE2h (GRABNE2h [2]; HEK293T cells (Fig. S2D)): blocked
NCCCC(=O)O [γ-aminobutyric acid] | do not respond | do not respond | –
